Legend:
[1] = Activation of voltage-gated sodium channel in mouse Neuro-2a cells assessed as intracellular sodium influx; conditions: N2a
[2] = Inhibition of calcium channel in mouse neocortical neurons assessed as inhibition of intracellular calcium oscilations; format: cell-based
Summary of the method: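 Primary neocortical neurons from embryonic day 16 Swiss-Webster mice, used at 12–13 DIV. Loaded 1 h with 4 μM fluo-3 plus 0.04% pluronic F-127 in Locke's buffer (pH 7.4), washed four times. Excitation 485 nm, emission 535 nm, read every 1.5 s; 60 s baseline, then compound added as a 4× solution. IC50 given with 95% CI.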

NCI-H460 = assay: Cytotoxicity against human H460 cells; format: functional, cell-based
[3] = Activation of voltage-gated sodium channel in mouse neocortical neuron assessed as intracellular sodium influx
[4] = Cytotoxicity against mouse Neuro2a cells; format: functional, cell-based, N2a
[5] = Homo sapiens, NCI-H460, read-out: IC50

Structure (SMILES) | IC50 [1] [µM] | IC50 ([2]; Mus musculus, read-out: IC50) [µM] | IC50 (NCI-H460; nci-h460) | EC50 ([3]; Mus musculus, read-out: EC50) [µM] | IC50 [2] | IC50 ([4]; n2a) | EC50 [3] | IC50 ([4]; Mus musculus, N2a, read-out: IC50) [µM] | IC50 (NCI-H460; [5]) [µM]
CCC[C@@H](C)[C@H](OC(=O)c1ccc(Br)cc1)[C@H](C)[C@H]1OC(=O)[C@H]([C@@H](C)O)NC(=O)[C@H](C(C)C)OC(=O)[C@H](C)[C@H](O)[C@H]([C@@H](C)CC)NC(=O)[C@@]2(C)CSC(=N2)[C@@]2(C)CSC(=N2)c2csc(n2)C[C@H](OC)[C@@H]1C | 3.4 | 0.0873 | Not Active | 9.3 | – | – | – | – | –
CCC[C@@H](C)[C@H](OC(C)=O)[C@H](C)[C@H]1OC(=O)[C@H]([C@@H](C)OC(C)=O)NC(=O)[C@H](C(C)C)OC(=O)[C@H](C)[C@H](OC(C)=O)[C@H]([C@@H](C)CC)NC(=O)[C@@]2(C)CSC(=N2)[C@@]2(C)CSC(=N2)c2csc(n2)C[C@H](OC)[C@@H]1C | – | – | Not Active | – | Not Active | Not Active | Not Active | – | –
CCC[C@@H](C)[C@H](O)[C@H](C)[C@H]1OC(=O)[C@H]([C@@H](C)O)NC(=O)[C@H](C(C)C)OC(=O)[C@H](C)[C@H](O)[C@H]([C@@H](C)CC)NC(=O)[C@@]2(C)CSC(=N2)[C@@]2(C)CSC(=N2)c2csc(n2)C[C@H](OC)[C@@H]1C [HOIAMIDE A] | – | 0.0456 | – | 1.7 | – | – | – | 2.1 | 11.2
CCC[C@@H](C)[C@H](O)[C@H](C)[C@H]1OC(=O)[C@H]([C@@H](C)O)NC(=O)[C@H]([C@@H](C)CC)OC(=O)[C@H](C)[C@H](O)[C@H]([C@@H](C)CC)NC(=O)[C@@]2(C)CSC(=N2)[C@@]2(C)CSC(=N2)c2csc(n2)C[C@H](OC)[C@@H]1C [HOIAMIDE B] | – | 0.0798 | – | 3.9 | – | Not Active | – | – | 8.3
CCC[C@@H](C)[C@H](O)[C@H](C)[C@@H](O)[C@@H](C)[C@H](Cc1nc(C2=N[C@@](C)(C3=N[C@@](C)(C(=O)N[C@H]([C@@H](O)[C@@H](C)C(=O)OCC)[C@@H](C)CC)CS3)CS2)cs1)OC [HOIAMIDE C] | – | – | Not Active | – | Not Active | Not Active | Not Active | – | –

Source: ChEMBL document CHEMBL1212930, “The hoiamides, structurally intriguing neurotoxic lipopeptides from Papua New Guinea marine cyanobacteria” (J Nat Prod, 2010)
